Measured values of several laboratories.
Target: Serine/threonine-protein kinase 25 (STK25, Homo sapiens, UniProt O00506)

For `Cc1cc(NC(=O)c2cccc3cc(-c4cccc5[nH]nc(N)c45)ccc23)ccc1F`, the activity vs control was 92% (enzyme activity; inhibitor; 0.1 µM).
`CNC(=O)c1ccc(Nc2ncc(C(F)(F)F)c(NCc3nccnc3N(C)S(C)(=O)=O)n2)cc1` gave a remaining binding of 85% (cell-free assay; competition with immobilised ligand; 0.1 µM).
For `CC(C)(C)c1nc2c(s1)c1nc(N)ncc1c1ccc(NS(=O)(=O)c3c(F)cccc3F)c(F)c12`, the remaining activity was 57% (enzyme activity; inhibitor; radiometric; 1 µM).
`O=C(Nc1ccc(Oc2ccc(F)cc2)cc1)N1CCc2ncccc2[C@H]1c1ccc(F)cc1` has a remaining binding of 100% (cell-free assay; competition with immobilised ligand; 1 µM).
For `CC1CCCN1c1nccc(-c2cnn3ncccc23)n1` (centres unmarked), the remaining binding was 100% (binding; 1 µM).
With `COc1cc2ncnc(Nc3ccc(F)c(Cl)c3)c2cc1OCCCN1CCOCC1` the remaining signal was 97.4% (cell-free assay; 0.5 µM).
With `CC1=C(C#N)C(c2ccc3c(c2)c(NC(=O)c2ccccc2C)nn3C)C(C#N)=C(C)N1` the remaining binding was 100% (cell-free assay; competition with immobilised ligand; 1 µM).
The remaining signal of `N#CCCc1ccc2c(c1)-c1[nH]c3ccc([N+](=O)[O-])cc3c1CC(=O)N2` is reported as 91.1% (cell-free assay; 0.5 µM).
`COc1cc2ncnc(Nc3ccc(Oc4ccccc4)c(C)c3C)c2cc1OC` has an inhibition of 8% (enzyme activity; inhibitor; 1 µM).
`CCCS(=O)(=O)Nc1ccc(F)c(C(=O)c2c[nH]c3ncc(-c4ccc(Cl)cc4)cc23)c1F` gave an inhibition of less than 10% (enzyme activity; inhibitor; 1 µM).
`Cn1c2c(Cl)c(Cl)ccc2c2cc[nH]c(=O)c21` gave a ΔTm of 0.5 °C (thermal stability; DSF; 10 µM).
The remaining activity of `CC(C)(O)[C@H]1CC[C@H](Nc2ccc3ncc(-c4cccc(C(F)(F)F)c4)n3n2)CC1` is reported as 87% (enzyme activity; inhibitor; 1 µM).
For `O=C(Nc1cnn(-c2csc(C(=O)NC3COC3)c2)c1)Nc1c(F)cccc1Cl`, the remaining activity was 96.1% (enzyme activity; inhibitor; 5 µM).
`Cc1ccc(NC(=O)c2ccc(C)c(C(F)(F)F)c2)cc1C#Cc1nn(C2CCC(O)CC2)c2ncnc(N)c12` (centres unmarked) gave a remaining signal of 66% (cell-free assay; 10 µM).
For `O=C1Nc2ccc(Cl)cc2C1=Cc1cc(Cl)c(O)c(Cl)c1`, the remaining signal was 94% (cell-free assay; 0.5 µM).
For `C[C@@H]1CN(c2cc(-c3n[nH]c4ccc(OC5(C)CC5)cc34)ncn2)C[C@H](C)O1`, the remaining binding was 100% (cell-free assay; competition with immobilised ligand; 0.1 µM).
For `Cc1ccc(C(=O)Nc2ccc(CN3CCN(C)CC3)c(C(F)(F)F)c2)cc1C#Cc1cnc2cccnn12`, the remaining activity was 98% (enzyme activity; inhibitor; 23.5 nM).
The ΔTm of `CCN1CCC2(CC1)NC(=O)c1c(c3ccc(Cl)c(Cl)c3n1C)C2C#N` (racemic) is reported as -0.2 °C (thermal stability; DSF; 10 µM).
For `COc1ccc2c(O[C@@H]3C[C@H]4C(=O)N[C@]5(C(=O)O)CC5/C=C\CCCCC[C@H](NC(=O)OC5CCCC5)C(=O)N4C3)cc(-c3csc(NC(=O)C(C)C)n3)nc2c1C` (some centres unmarked), the remaining binding was 100% (cell-free assay; competition with immobilised ligand; 1 µM).
`c1ccc(CNc2nc(N3CCOc4ccccc43)nc3c2CCCC3)cc1` has an inhibition of 34.6% (target engagement in cells; inhibitor; chemoproteomics; 20 mM).
`O=C(NCc1ncc(C(F)(F)F)cc1Cl)c1ccc2c(c1)C1(CCS(=O)(=O)CC1)[C@H](C1CC1)N2S(=O)(=O)c1ccc(F)cc1` has a remaining binding of 100% (cell-free assay; competition with immobilised ligand; 1 µM).
The inhibition of `COc1cccc2c(NCc3ccccc3)nc(-n3c(N)nc4ccccc43)nc12` is reported as 3.5% (target engagement in cells; inhibitor; chemoproteomics; 20 mM).
With `CO[C@@H](C)c1c(Nc2ccc([C@H](N(C)C(=O)C3CCS(=O)(=O)CC3)C(F)(F)F)cc2)cnc2cc(Cl)nn12` the remaining binding was 87% (cell-free assay; competition with immobilised ligand; 1 µM).
For `Cn1c2c(c3ccc(Cl)c(Cl)c31)C(C#N)C(C)(C)NC2=O` (centres unmarked), the ΔTm was 1.2 °C (thermal stability; DSF; 10 µM).
`C[C@@H]1CN(c2cc(-c3nn(C)c4ccc(OC5(C)CC5)cc34)ncn2)C[C@H](C)O1` gave a remaining binding of 100% (cell-free assay; competition with immobilised ligand; 1 µM).
`COc1cc(-c2cc(-c3ccc(N4CCNCC4)cc3)cnc2C)cc(OC)c1OC` gave an inhibition of 2% (enzyme activity; inhibitor; 1 µM).
